Converted amounts (≈) assume the structure as drawn.
The compounds below were run on Escherichia coli (assay: Antibacterial activity against Escherichia coli 09-1 after 18 hrs by two fold serial dilution method). Details: 09-1, 18 h.
Assay type: functional
In short: (§1)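 Agar two-fold serial dilution in melted Mueller-Hinton agar, final concentrations 128 down to 0.008 μg/mL. Plates inoculated with 10⁴ cfu and incubated at 35 °C for 18 h. MIC taken as the lowest concentration giving no visible growth on the plate.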

Structure (SMILES)	MIC [µg/mL]
NCC1CN(c2nc3c(cc2F)c(=O)c(C(=O)O)cn3-c2ccc(F)cc2F)C/C1=N\OC(F)F (racemic)	32 (≈ 64.3 µM)

These compounds were tested on Staphylococcus aureus (assay: Antibacterial activity against methicillin-resistant Staphylococcus aureus 10-1 after 18 hrs by two fold serial dilution method). Details: 10-1, 18 h.
Assay type: functional
In short: (§2)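 Agar two-fold serial dilution in melted Mueller-Hinton agar, 128 to 0.008 μg/mL. Plates inoculated with 10⁴ cfu, incubated 35 °C for 18 h. MIC taken as lowest concentration giving no visible growth on the plate.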

Structure (SMILES)	MIC [µg/mL]
NCC1CN(c2nc3c(cc2F)c(=O)c(C(=O)O)cn3-c2ccc(F)cc2F)C/C1=N\OC(F)F (racemic)	16 (≈ 32.2 µM)

Each compound was assayed on Klebsiella pneumoniae (assay: Antibacterial activity against Klebsiella pneumoniae 10-3 after 18 hrs by two fold serial dilution method). Details: 10-3, 18 h.
Assay type: functional
In short: as §1

Structure (SMILES)	MIC [µg/mL]
NCC1CN(c2nc3c(cc2F)c(=O)c(C(=O)O)cn3-c2ccc(F)cc2F)C/C1=N\OC(F)F (racemic)	2 (≈ 4.02 µM)

The compounds below were run on Staphylococcus aureus (assay: Antibacterial activity against methicillin-resistant Staphylococcus aureus 10-3 after 18 hrs by two fold serial dilution method). Details: 10-3, 18 h.
Assay type: functional
In short: as §2

Structure (SMILES)	MIC [µg/mL]
NCC1CN(c2nc3c(cc2F)c(=O)c(C(=O)O)cn3-c2ccc(F)cc2F)C/C1=N\OC(F)F (racemic)	16 (≈ 32.2 µM)

The compounds below were run on Staphylococcus epidermidis (assay: Antibacterial activity against methicillin-sensitive Staphylococcus epidermidis 10-1 after 18 hrs by two fold serial dilution method). Details: 10-1, 18 h.
Assay type: functional
In short: as §1

Structure (SMILES)	MIC [µg/mL]
NCC1CN(c2nc3c(cc2F)c(=O)c(C(=O)O)cn3-c2ccc(F)cc2F)C/C1=N\OC(F)F (racemic)	32 (≈ 64.3 µM)

The compounds below were run on Staphylococcus aureus (assay: Antibacterial activity against methicillin-sensitive Staphylococcus aureus 10-3 after 18 hrs by two fold serial dilution method). Details: 10-3, 18 h.
Assay type: functional
In short: as §1

Structure (SMILES)	MIC [µg/mL]
NCC1CN(c2nc3c(cc2F)c(=O)c(C(=O)O)cn3-c2ccc(F)cc2F)C/C1=N\OC(F)F (racemic)	0.015 (≈ 0.0302 µM)

The compounds below were run on Escherichia coli (assay: Antibacterial activity against Escherichia coli ATCC 25922 after 18 hrs by two fold serial dilution method). Details: ATCC 25922, 18 h.
Assay type: functional
In short: as §1

Structure (SMILES)	MIC [µg/mL]
NCC1CN(c2nc3c(cc2F)c(=O)c(C(=O)O)cn3-c2ccc(F)cc2F)C/C1=N\OC(F)F (racemic)	0.008 (≈ 0.0161 µM)

These compounds were tested on Pseudomonas aeruginosa (assay: Antibacterial activity against Pseudomonas aeruginosa ATCC 27853 after 18 hrs by two fold serial dilution method). Details: ATCC 27853, 18 h.
Assay type: functional
In short: as §1

Structure (SMILES)	MIC [µg/mL]
NCC1CN(c2nc3c(cc2F)c(=O)c(C(=O)O)cn3-c2ccc(F)cc2F)C/C1=N\OC(F)F (racemic)	4 (≈ 8.04 µM)

Each compound was assayed on Klebsiella pneumoniae (assay: Antibacterial activity against Klebsiella pneumoniae 10-1 after 18 hrs by two fold serial dilution method). Details: 10-1, 18 h.
Assay type: functional
In short: as §1

Structure (SMILES)	MIC [µg/mL]
NCC1CN(c2nc3c(cc2F)c(=O)c(C(=O)O)cn3-c2ccc(F)cc2F)C/C1=N\OC(F)F (racemic)	0.25 (≈ 0.503 µM)

The compounds below were run on Escherichia coli (assay: Antibacterial activity against Escherichia coli 09-3 after 18 hrs by two fold serial dilution method). Details: 09-3, 18 h.
Assay type: functional
In short: as §1

Structure (SMILES)	MIC [µg/mL]
NCC1CN(c2nc3c(cc2F)c(=O)c(C(=O)O)cn3-c2ccc(F)cc2F)C/C1=N\OC(F)F (racemic)	64 (≈ 129 µM)

What follows are compounds tested on Klebsiella pneumoniae (assay: Antibacterial activity against Klebsiella pneumoniae 09-2 after 18 hrs by two fold serial dilution method). Details: 09-2, 18 h.
Assay type: functional
In short: as §1

Structure (SMILES)	MIC [µg/mL]
NCC1CN(c2nc3c(cc2F)c(=O)c(C(=O)O)cn3-c2ccc(F)cc2F)C/C1=N\OC(F)F (racemic)	64 (≈ 129 µM)

The compounds below were run on Enterococcus faecalis (assay: Antibacterial activity against Enterococcus faecalis 09-2 after 18 hrs by two fold serial dilution method). Details: 09-2, 18 h.
Assay type: functional
In short: as §1

Structure (SMILES)	MIC [µg/mL]
NCC1CN(c2nc3c(cc2F)c(=O)c(C(=O)O)cn3-c2ccc(F)cc2F)C/C1=N\OC(F)F (racemic)	16 (≈ 32.2 µM)

The compounds below were run on Staphylococcus aureus (assay: Antibacterial activity against methicillin-sensitive Staphylococcus aureus 10-4 after 18 hrs by two fold serial dilution method). Details: 10-4, 18 h.
Assay type: functional
In short: as §1

Structure (SMILES)	MIC [µg/mL]
NCC1CN(c2nc3c(cc2F)c(=O)c(C(=O)O)cn3-c2ccc(F)cc2F)C/C1=N\OC(F)F (racemic)	0.008 (≈ 0.0161 µM)

Each compound was assayed on Enterococcus faecium (assay: Antibacterial activity against Enterococcus faecium 09-3 after 18 hrs by two fold serial dilution method). Details: 09-3, 18 h.
Assay type: functional
In short: as §1

Structure (SMILES)	MIC [µg/mL]
NCC1CN(c2nc3c(cc2F)c(=O)c(C(=O)O)cn3-c2ccc(F)cc2F)C/C1=N\OC(F)F (racemic)	16 (≈ 32.2 µM)

What follows are compounds tested on Escherichia coli (assay: Antibacterial activity against Escherichia coli 10-3 after 18 hrs by two fold serial dilution method). Details: 10-3, 18 h.
Assay type: functional
In short: as §1

Structure (SMILES)	MIC [µg/mL]
NCC1CN(c2nc3c(cc2F)c(=O)c(C(=O)O)cn3-c2ccc(F)cc2F)C/C1=N\OC(F)F (racemic)	8 (≈ 16.1 µM)

These compounds were tested on Escherichia coli (assay: Antibacterial activity against Escherichia coli 09-2 after 18 hrs by two fold serial dilution method). Details: 09-2, 18 h.
Assay type: functional
In short: as §1

Structure (SMILES)	MIC [µg/mL]
NCC1CN(c2nc3c(cc2F)c(=O)c(C(=O)O)cn3-c2ccc(F)cc2F)C/C1=N\OC(F)F (racemic)	> 128

Each compound was assayed on Staphylococcus epidermidis (assay: Antibacterial activity against methicillin-resistant Staphylococcus epidermidis 10-2 after 18 hrs by two fold serial dilution method). Details: 10-2, 18 h.
Assay type: functional
In short: as §2

Structure (SMILES)	MIC [µg/mL]
NCC1CN(c2nc3c(cc2F)c(=O)c(C(=O)O)cn3-c2ccc(F)cc2F)C/C1=N\OC(F)F (racemic)	1 (≈ 2.01 µM)

What follows are compounds tested on Enterococcus faecalis (assay: Antibacterial activity against Enterococcus faecalis 09-1 after 18 hrs by two fold serial dilution method). Details: 09-1, 18 h.
Assay type: functional
In short: as §1

Structure (SMILES)	MIC [µg/mL]
NCC1CN(c2nc3c(cc2F)c(=O)c(C(=O)O)cn3-c2ccc(F)cc2F)C/C1=N\OC(F)F (racemic)	8 (≈ 16.1 µM)

The compounds below were run on Escherichia coli (assay: Antibacterial activity against Escherichia coli 10-2 after 18 hrs by two fold serial dilution method). Details: 10-2, 18 h.
Assay type: functional
In short: as §1

Structure (SMILES)	MIC [µg/mL]
NCC1CN(c2nc3c(cc2F)c(=O)c(C(=O)O)cn3-c2ccc(F)cc2F)C/C1=N\OC(F)F (racemic)	4 (≈ 8.04 µM)

Source: ChEMBL document CHEMBL1926550, “Synthesis and antibacterial activity of naphthyridone derivatives containing mono/difluoro-methyloxime pyrrolidine scaffolds” (2012)
